The list is not random: actives were taken first. Their share in the collection is about 4.1%.
Cl transport mod: modulates chloride dependent transport by human KCC2; Q9H2X9; KCC2 cells, thallium flux FluoZin-2 fluorescence; B-score of Tl+ flux slope (higher = more flux/activation; lower = inhibition) at 10 µM; 190,000 compounds, 2.2% hits; AID 1456;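 active = thallium flux slope and its plate-corrected score both differing from the plate sample mean at a set confidence after two filtering rounds, in either direction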;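 note: slope of fluorescence scaled to starting intensity during 10 to 20 s after thallium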
hERG protect: compounds protecting human hERG from proarrhythmic drug block; CHO-hERG, FluxOR thallium flux, dofetilide IC70 present; Q12809; activation (rescue from dofetilide block), less the hit threshold, % at 10 µM; 310,000 compounds, 0.51% hits; AID 1511;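 active = activation above the mean of controls blocked by dofetilide plus 5 SD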;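 note: thallium influx through hERG after potassium depolarization seen as dye fluorescence rise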
KCNQ1 inh: blocks the human KCNQ1 potassium channel; B-score at 10 µM; 310,000 compounds, 1.3% hits; CHO-K1 KCNQ1, FluxOR thallium flux fluorescence; active compounds read high; P51787;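 active = compounds whose thallium flux B-score, printed positive for inhibition, exceeds three library SD while starting fluorescence stays within three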;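 note: channel opened by potassium depolarization with thallium stimulus after 20 min compound exposure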
KCNK3 block: human KCNK3 channel inhibition, primary screen; O14649; CHO-KCNK3 thallium flux, FluxOR fluorescence; active compounds read low; B-score at 10 µM; 340,000 compounds, 0.84% hits; AID 602410;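 active = B-score under library mean minus 4 SD, starting fluorescence ratio at most library mean plus 5 SD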;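 note: more negative B-score means stronger inhibition of thallium flux through KCNK3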
Target sequence (O14649 whole entry, looked up): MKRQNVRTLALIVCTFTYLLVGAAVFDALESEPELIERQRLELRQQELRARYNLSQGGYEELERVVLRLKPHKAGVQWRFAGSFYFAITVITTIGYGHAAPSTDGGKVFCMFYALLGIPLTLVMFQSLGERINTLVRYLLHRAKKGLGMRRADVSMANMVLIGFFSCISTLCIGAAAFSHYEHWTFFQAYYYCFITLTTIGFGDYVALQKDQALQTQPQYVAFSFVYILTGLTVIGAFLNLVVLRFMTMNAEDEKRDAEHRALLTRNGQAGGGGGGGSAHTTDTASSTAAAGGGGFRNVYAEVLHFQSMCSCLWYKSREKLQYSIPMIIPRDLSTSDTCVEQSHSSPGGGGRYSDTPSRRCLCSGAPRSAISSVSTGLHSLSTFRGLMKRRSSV
KCNK9 inh: inhibitors of human KCNK9 two-pore domain potassium channel. HEK293 KCNK9, FluxOR thallium flux fluorescence; active compounds read low. AID 488922. Q9NPC2. B-score at 10 µM. 310,000 compounds, 1.2% hits;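 active = ratio B-score over 3 SD below the library mean, with starting fluorescence within 5 SD of its mean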;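 note: negative B-score means less thallium flux so channel inhibition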
Target sequence (Q9NPC2 whole entry, looked up, the tested form may be a part): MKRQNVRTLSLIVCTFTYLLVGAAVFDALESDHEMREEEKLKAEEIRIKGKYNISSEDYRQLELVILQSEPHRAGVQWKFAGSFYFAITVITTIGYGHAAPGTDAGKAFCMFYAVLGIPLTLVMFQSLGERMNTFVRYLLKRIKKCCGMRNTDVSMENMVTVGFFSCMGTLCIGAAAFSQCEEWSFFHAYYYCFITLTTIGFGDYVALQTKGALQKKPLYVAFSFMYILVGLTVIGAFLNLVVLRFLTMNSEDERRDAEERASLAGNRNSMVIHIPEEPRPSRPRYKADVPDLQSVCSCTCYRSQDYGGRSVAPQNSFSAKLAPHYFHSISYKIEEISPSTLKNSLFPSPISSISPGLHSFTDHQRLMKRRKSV
KCNQ1 act: human KCNQ1 channel potentiation or activation; P51787; CHO-K1 KCNQ1, thallium flux FluxOR fluorescence; active compounds read high; 310,000 compounds, 0.35% hits; B-score at 10 µM;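 active = fluorescence ratio B-score, a plate-corrected score, at least three library SD, with initial intensity B-score within 5 SD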
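Medium – assay buffer, equal DMSO in all wells · Material – CHO-K1 cell line with stable KCNQ1 potassium channel expression · Signal – kinetic FluxOR thallium fluorescence, 10-s 1-Hz baseline, 110-s post-stimulus read · Compound – single concentration per compound, DMSO matched to controls · Schedule – 37 °C overnight plating, 90-min dark dye load, 20-min compound pretreatment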
KCC2 secondary: confirmation of human KCC2 transport modulators | 3,700 compounds, 15% hits | HEK293-KCC2, thallium flux, FluoZin2 fluorescence; active compounds read high | normalised thallium flux (F/F0 slope) at 10 µM | shares compounds with Cl transport mod;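 active = thallium flux slope above the same plate's solvent-only control mean plus 3 SD; inconclusive = the two replicate wells disagree; inactive = no significant difference from solvent-only control wells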
KCC2 bumet counter: bumetanide-insensitive thallium flux in KCC2 cells with ouabain, counter-screen. shares compounds with Cl transport mod. normalized thallium flux at 10 µM. 3,700 compounds, 49% hits. AID 1714. HEK293-KCC2 + bumetanide/ouabain, thallium flux FluoZin2; active compounds read high;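 active = thallium entry rate above the same plate's blocked-transporter control wells by more than 3 SD; inconclusive = the two repeat wells disagree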;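 note: raw slope of fluorescence over initial fluorescence between 10 and 20 s after thallium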
KCC2 sec2: KCC2 (human) modulation, second secondary assay | shares compounds with Cl transport mod | HEK293-KCC2, thallium flux FluoZin2 fluorescence; actives lie on both sides; F/F0 rise rate, 10–20 s post-thallium | normalized thallium flux at 10 µM | 3,700 compounds, 23% hits | AID 1715;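 active = thallium flux slope more than 3 SD above or below the plate's solvent-only control mean, mostly below; inconclusive = the two repeat wells disagreed; inactive = no significant shift from solvent-only controls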
HEK counter1: acts in parental HEK cells, KCC2 counter-screen; shares compounds with Cl transport mod; HEK293 parental cells, thallium flux FluoZin2, ouabain; baseline-ratio fluorescence slope, 10–20 s after thallium; thallium flux rate (normalised fluorescence) at 10 µM; 3,700 compounds, 46% hits;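 active = thallium flux rate significantly above the same plate's solvent-only control wells, beyond their mean plus 3 SD; inconclusive = the two replicate wells gave conflicting results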
KCC2 retest ouab: KCC2 (human) modulation, ouabain retest. HEK293-KCC2, thallium flux FluoZin2 fluorescence; bidirectional: low = inhibitor, high = activator. 3,700 compounds, 48% hits. shares compounds with Cl transport mod. raw Tl+ flux slope (below DMSO = inhibition, above = activation) at 10 µM;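 active = thallium flux slope beyond 3 SD from same-plate DMSO control mean in most replicates, usually higher, sometimes lower; inconclusive = repeat tests gave conflicting results; inactive = no significant difference from controls in most replicates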;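 note: slope of initial-normalized fluorescence between seconds 10 and 20 after thallium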
HEK counter2: parental HEK flux effect, counter-screen 2; shares compounds with Cl transport mod; HEK293 parental, thallium flux FluoZin-2 fluorescence slope; thallium flux slope at 10 µM; 3,700 compounds, 33% hits; AID 1718;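 active = thallium flux slope above the same plate's solvent-control mean plus 3 SD in both duplicate wells; inconclusive = duplicate wells that disagreed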;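 note: run without ouabain in cells lacking the KCC2 cotransporter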
KCNK9 inh conf: confirmation of human KCNK9 potassium channel inhibitors | shares compounds with KCNK9 inh | HEK293 KCNK9 cells, FluxOR thallium flux fluorescence | inhibition, % at 10 µM | 4,900 compounds, 43% hits | AID 492992;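 active = thallium signal inhibited by more than 5 SD of the compound-free buffer control wells, on both duplicate plates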
Kir21 sel: selectivity of KCNK9 modulators against mouse Kir2.1; shares compounds with KCNK9 inh; Kir2.1 cells, FluxOR thallium flux fluorescence; inhibition, % at 10 µM; 4,900 compounds, 4% hits; AID 492993;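 active = thallium signal drop more than 5 SD beyond the mean of the no-compound control wells, seen in both duplicate plates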;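 note: signal is fluorescence rise after thallium addition divided by baseline fluorescence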
KCNK9 uninduced: second counter-screen for KCNK9 modulators: effect in non-induced cells; inhibition, % at 10 µM; non-induced KCNK9-HEK293, FluxOR thallium flux; shares compounds with KCNK9 inh; 4,900 compounds, 40% hits;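 active = thallium signal drop beyond 5 SD of the untreated control mean, on both duplicate plates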
Large screens that a line does not name were inactive (follow-up assays come after a bar, where shown).

CC(C)C[C@@]12C(=O)N(c3cccc(Br)c3)C(=O)N1[C@H](c1ccc(F)cc1)[C@@H]1C(=O)N(C3CCCCC3)C(=O)[C@@H]12	none (no result: Cl transport mod)
O=S(=O)(c1ccc(F)c(Cl)c1)N1CCN(C/C=C/c2ccccc2)CC1	none (no result: Cl transport mod, hERG protect, KCNQ1 inh, KCNK9 inh, KCNQ1 act)
Cc1ccccc1C(=O)NC(=S)NCCC1=CCCCC1	Cl transport mod 4.4 | KCC2 secondary inactive | KCC2 bumet counter 0.016 | KCC2 sec2 inactive | HEK counter1 0.026 | KCC2 retest ouab 0.027 | HEK counter2 inconclusive | KCNK9 inh conf inactive | Kir21 sel inactive | KCNK9 uninduced inactive
CCC1=NN2C(=N)/C(=C\c3cccn3-c3ccc(Cl)cc3)C(=O)N=C2S1	Cl transport mod 18 | KCC2 secondary inconclusive | KCC2 bumet counter 0.043 | KCC2 sec2 inactive | HEK counter1 0.014 | KCC2 retest ouab inactive | HEK counter2 0.011 | KCNK9 inh conf inactive | Kir21 sel inactive | KCNK9 uninduced inactive
COc1ccc(C(c2nnnn2Cc2cccs2)N2CCN(c3ccccc3F)CC2)cc1 (stereo not given)	Cl transport mod -4.1, KCNK9 inh -12 | KCC2 secondary inactive | KCC2 bumet counter inconclusive | KCC2 sec2 inconclusive | HEK counter1 inactive | KCC2 retest ouab 0.018 | HEK counter2 inactive | KCNK9 inh conf 28% | Kir21 sel inactive | KCNK9 uninduced 38%
Cc1ccc(NC(=S)N/N=C2/CCCCc3ccccc32)cc1	Cl transport mod 33, KCNQ1 act 8 | KCC2 secondary inactive | KCC2 bumet counter 0.04 | KCC2 sec2 inconclusive | HEK counter1 0.033 | KCC2 retest ouab 0.033 | HEK counter2 0.031 | KCNK9 inh conf inactive | Kir21 sel inactive | KCNK9 uninduced inactive
Cc1ccnc(N2CCN(C(=O)CSc3nc4ccccc4nc3N3CCC(C)CC3)CC2)c1	Cl transport mod 4.8 | KCC2 secondary inactive | KCC2 bumet counter 0.0087 | KCC2 sec2 inactive | HEK counter1 0.0094 | KCC2 retest ouab inconclusive | HEK counter2 inconclusive | KCNK9 inh conf inactive | Kir21 sel inactive | KCNK9 uninduced inactive
CSc1ccc(C(=O)C2CCCN(C(=O)c3ccsc3)C2)cc1 (stereo not given)	none | KCNK9 inh conf inactive | Kir21 sel inactive | KCNK9 uninduced inactive
COc1ccc(OC)c(NC(=O)C(Sc2ccccc2)c2ccccc2)c1 (stereo not given)	KCNK9 inh -11 (no result: Cl transport mod) | KCC2 secondary inactive | KCC2 bumet counter inactive | KCC2 sec2 inactive | HEK counter1 inactive | KCC2 retest ouab inactive | HEK counter2 inactive | KCNK9 inh conf 58% | Kir21 sel inactive | KCNK9 uninduced 46%
Cc1cccc(NC(=S)N/N=C2/CCCCc3ccccc32)c1	Cl transport mod 7.9, hERG protect 5.8 | KCC2 secondary inactive | KCC2 bumet counter 0.036 | KCC2 sec2 0.046 | HEK counter1 0.042 | KCC2 retest ouab 0.037 | HEK counter2 0.024 | KCNK9 inh conf inactive | Kir21 sel inactive | KCNK9 uninduced inactive
CC1Cc2ccccc2N1C(=O)CO/N=C/c1ccccc1OC(F)F (stereo not given)	Cl transport mod -5.6 | KCC2 secondary inactive | KCC2 bumet counter inconclusive | KCC2 sec2 0.023 | HEK counter1 inconclusive | KCC2 retest ouab 0.013 | HEK counter2 inactive | KCNK9 inh conf inactive | Kir21 sel inactive | KCNK9 uninduced inactive
C=CCOc1ccc(C(=O)Nc2ccccc2C(=O)NCc2cccnc2)cc1	none (no result: Cl transport mod)
C=CCOc1ccc(/C=C/C(=O)N2CCCN(S(=O)(=O)c3c(C)noc3C)CC2)cc1	none (no result: Cl transport mod, hERG protect, KCNQ1 inh, KCNK9 inh, KCNQ1 act)
Oc1ccc(N=Nc2ccc3c(c2)OCCO3)c2cccnc12	Cl transport mod 24, KCNQ1 act 55 | KCC2 secondary inactive | KCC2 bumet counter 0.037 | KCC2 sec2 inactive | HEK counter1 0.061 | KCC2 retest ouab 0.039 | HEK counter2 0.014 | KCNK9 inh conf inactive | Kir21 sel inactive | KCNK9 uninduced inactive
COc1ccccc1NC(=S)NC(=O)c1c(-c2ccccc2Cl)noc1C	Cl transport mod 3.7 | KCC2 secondary inactive | KCC2 bumet counter 0.028 | KCC2 sec2 inactive | HEK counter1 inconclusive | KCC2 retest ouab 0.03 | HEK counter2 inconclusive | KCNK9 inh conf inactive | Kir21 sel inactive | KCNK9 uninduced inactive
CCOC(=O)c1ccc(Cl)c(NC(=O)c2ccc(-c3ccccc3)cc2)c1	none (no result: Cl transport mod)
O=C(Nc1ccccc1-c1nc2ccccc2o1)c1ccc2c(c1)OCCO2	none (no result: hERG protect, KCNQ1 inh, KCNK3 block, KCNK9 inh, KCNQ1 act)
c1ccc(N2CCCCC2)c(Nc2nc3ccccc3n3cnnc23)c1	none
